# Source: ChEMBL document CHEMBL1124981, “Binding of indolylalkylamines at 5-HT2 serotonin receptors: examination of a hydrophobic binding region” (J Med Chem, 1990)
# Columns and labels:
# [1] = biological target: Serotonin 2 (5-HT2) receptor (Rattus norvegicus, UniProt P30994+P08909+P14842); assay: Binding affinity against 5-hydroxytryptamine 2 receptor using [3H]ketanserin as radioligand; format: protein assay
# Outline: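 Rat brain tissue homogenized in 50 mM Tris-HCl, 0.5 mM Na2EDTA, 10 mM MgSO4, pH 7.4, and centrifuged twice at 30000g. Assay buffer adds 10 μM pargyline and 0.1% ascorbate.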
# [2] = biological target: T1, 5-hydroxytryptamine receptor 1A (Rattus norvegicus, UniProt P19327); assay: Binding affinity against 5-hydroxytryptamine 1A receptor using [3H]-8-OH-DPAT as radioligand
# T1 sequence (P19327 whole entry): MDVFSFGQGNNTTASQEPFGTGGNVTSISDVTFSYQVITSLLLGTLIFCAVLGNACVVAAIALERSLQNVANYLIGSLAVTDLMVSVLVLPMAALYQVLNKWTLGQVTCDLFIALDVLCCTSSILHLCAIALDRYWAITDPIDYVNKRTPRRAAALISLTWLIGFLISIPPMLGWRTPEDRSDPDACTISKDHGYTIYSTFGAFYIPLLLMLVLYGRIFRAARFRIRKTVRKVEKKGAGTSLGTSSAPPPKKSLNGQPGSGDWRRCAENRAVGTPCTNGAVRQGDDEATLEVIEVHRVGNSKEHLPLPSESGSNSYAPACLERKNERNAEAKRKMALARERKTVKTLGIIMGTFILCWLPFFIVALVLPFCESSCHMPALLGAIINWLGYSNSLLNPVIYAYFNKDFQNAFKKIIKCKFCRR
# Outline: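 Rat hippocampal homogenate (5 mg tissue) with [3H]-8-OH-DPAT; 10 μM 8-OH-DPAT defines nonspecific binding. Buffer: 50 mM Tris-HCl, 0.5 mM Na2EDTA, 10 mM MgSO4, pH 7.4, 10 μM pargyline, 0.1% ascorbate.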
SMILES,Ki [1],Ki [2]
CCCn1cc(CC(C)N)c2cc(OC)ccc21 (centres undefined),635 nM,–
CC(N)Cc1cn(Cc2ccccc2)c2ccccc12 (centres undefined),160 nM,30 nM
CCCCCCCCn1cc(CC(C)N)c2ccccc21 (centres undefined),280 nM,78 nM
CC(N)Cc1c[nH]c2ccccc12 (centres undefined),–,530 nM
CCCn1cc(CC(C)N)c2ccccc21 (centres undefined),1550 nM,715 nM
CCCCCn1ccc(CC(C)N)c1 (centres undefined),5200 nM,7500 nM
CCCc1cccc2c(CC(C)N)c[nH]c12 (centres undefined),1040 nM,1000 nM
COc1ccc2[nH]cc(CC(C)N)c2c1 (centres undefined),345 nM,7 nM
CCCCCn1cc(CC(C)N)c2ccccc21 (centres undefined),100 nM,2400 nM
CC(N)Cc1cc[nH]c1 (centres undefined),> 10000 nM,> 10000 nM
COc1ccc2c(c1)c(CC(C)N)cn2Cc1ccccc1 (centres undefined),250 nM,> 10000 nM
CCCn1ccc(CC(C)N)c1 (centres undefined),> 10000 nM,> 10000 nM
CCCCCc1cccc2c(CC(C)N)c[nH]c12 (centres undefined),140 nM,6850 nM
